These results are taken from ChEMBL document CHEMBL3745673, “Synthesis, antimycobacterial screening and ligand-based molecular docking studies on novel pyrrole derivatives bearing pyrazoline, isoxazole and phenyl thiourea moieties” (Eur J Med Chem, 2016).

The experiment concerns Mycobacterium tuberculosis. Briefly: Antitubercular activity against multi drug resistant Mycobacterium tuberculosis H37Rv after 5 days by microplate alamar blue assay. The settings on record: 120 h. It counts as functional. A digest of the protocol:
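Middlebrook 7H9 broth with compounds serially diluted on the plate over ten concentrations from 0.2 to 100. Sealed plates incubated 5 days at 37°C, then a fresh 1:1 mix of Alamar Blue and 10% Tween 80 was added for a further 24 h. Blue wells were scored as no growth and pink wells as growth.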
On the technique in general: Resazurin is reduced to fluorescent resorufin, in cell work by metabolically active cells.

Values after ≈ are worked out from the molar mass of the structure shown.

As a reminder, the MIC is the least concentration at which growth counts as inhibited. `COc1ccc(/C=C/C(=O)c2ccc(-n3cccc3)cc2)cc1` showed an MIC of 12.5 µg/mL (≈ 41.2 µM).
Regarding `COc1cc(C2CC(c3cccc([N+](=O)[O-])c3)=NN2C(C)=O)cc(OC)c1OC` (centres undefined), the minimal inhibitory concentration (MIC) amounted to 12.5 µg/mL (≈ 31.3 µM).
The result for `CC(=O)Nc1ccc(O)c(C2CC(c3ccc(Cl)cc3)=NN2C(=O)c2ccncc2)c1` (centres undefined) reads 3.12 µg/mL (≈ 7.17 µM); that for `COc1ccc(C2CC(c3ccc(-n4cccc4)cc3)=NN2C(C)=O)cc1OC` (centres undefined), 12.5 µg/mL (≈ 32.1 µM); that for `Clc1ccc(-c2cc(-c3ccc(-n4cccc4)cc3)on2)cc1`, 50 µg/mL (≈ 156 µM).
Molecule `Clc1cccc(Cl)c1-c1cc(-c2ccc(-n3cccc3)cc2)on1` displayed an MIC of 100 µg/mL (≈ 282 µM).
The result for `Cc1ccc(NC(=S)Nc2ccccc2-n2c(C)ccc2C)cc1` reads 50 µg/mL (≈ 149 µM).
The result for `Brc1ccccc1-c1cc(-c2ccc(-n3cccc3)cc2)on1` reads 100 µg/mL (≈ 274 µM).
Regarding `Clc1cccc(-c2cc(-c3ccc(-n4cccc4)cc3)on2)c1Cl`, the lowest concentration to inhibit growth (MIC) was 25 µg/mL (≈ 70.4 µM).
`CC(=O)N1N=C(c2ccc(-n3cccc3)cc2)CC1c1ccc(Cl)cc1Cl` (centres undefined) gave an MIC of 25 µg/mL (≈ 62.8 µM).
In the case of `O=C(/C=C/c1ccccc1Cl)c1ccc(-n2cccc2)cc1`, the MIC is 25 µg/mL (≈ 81.2 µM).
In the case of `Cc1ccc(C)n1-c1ccccc1NC(=S)Nc1ccc(Cl)c(Cl)c1` it was 6.25 µg/mL (≈ 16 µM).
`CC(=O)N1N=C(c2ccc(-n3cccc3)cc2)CC1c1ccc(Cl)cc1` (centres undefined) had an MIC of 25 µg/mL (≈ 68.7 µM).
In the case of `Brc1cccc(-c2cc(-c3ccc(-n4cccc4)cc3)on2)c1` it was 50 µg/mL (≈ 137 µM); in that of `Fc1ccc(-c2cc(-c3ccc(-n4cccc4)cc3)on2)cc1`, 12.5 µg/mL (≈ 41.1 µM); in that of `O=C(/C=C/c1ccccc1)c1ccc(-n2cccc2)cc1`, 50 µg/mL (≈ 183 µM).
Regarding `O=C(/C=C/c1ccc(Cl)cc1Cl)c1ccc(-n2cccc2)cc1`, the MIC amounted to 25 µg/mL (≈ 73.1 µM).
In the case of `CC(=O)N1N=C(c2ccc(-n3cccc3)cc2)CC1c1ccccc1` (centres undefined) it was 25 µg/mL (≈ 75.9 µM); in that of `Cc1ccc(C)n1-c1ccccc1NC(=S)Nc1ccccc1Br`, 50 µg/mL (≈ 125 µM).
In the case of `Clc1ccc(-c2cc(-c3ccc(-n4cccc4)cc3)on2)c(Cl)c1` it was 50 µg/mL (≈ 141 µM); in that of `Clc1ccccc1-c1cc(-c2ccc(-n3cccc3)cc2)on1`, 25 µg/mL (≈ 77.9 µM).
Take `CC(C)c1ccc(/C=C/C(=O)c2ccc(-n3cccc3)cc2)cc1`: it took 12.5 µg/mL (≈ 39.6 µM) to inhibit growth (MIC).
The result for `Cc1ccc(C)n1-c1ccccc1NC(=S)Nc1ccc(F)cc1` reads 1.6 µg/mL (≈ 4.71 µM); that for `COc1cccc(C2CC(c3ccc(-n4cccc4)cc3)=NN2C(C)=O)c1` (centres undefined), 6.25 µg/mL (≈ 17.4 µM); that for `CC(=O)N1N=C(c2ccc(-n3cccc3)cc2)CC1c1ccccc1Br` (centres undefined), 100 µg/mL (≈ 245 µM).
In the case of `CC(=O)N1N=C(c2ccc(-n3cccc3)cc2)CC1c1c(Cl)cccc1Cl` (centres undefined) it was 25 µg/mL (≈ 62.8 µM).
As for `O=C(/C=C/c1ccccc1O)c1ccc(-n2cccc2)cc1`, the MIC was found to be 25 µg/mL (≈ 86.4 µM).
In the case of `Cc1ccc(C)n1-c1ccccc1NC(=S)Nc1ccccc1`, inhibition of growth (MIC) required 50 µg/mL (≈ 156 µM).
For the molecule `NC(=S)N1N=C(C/N=N/NC(=O)c2cccnc2)CC1c1ccccc1` (centres undefined), the MIC stood at 1.25 µg/mL (≈ 3.4 µM).
The result for `O=C(/C=C/c1cccc(Cl)c1Cl)c1ccc(-n2cccc2)cc1` reads 25 µg/mL (≈ 73.1 µM); that for `c1coc(-c2cc(-c3ccc(-n4cccc4)cc3)on2)c1`, 25 µg/mL (≈ 90.5 µM); that for `CC(=O)N1N=C(c2ccc(-n3cccc3)cc2)CC1c1ccco1` (centres undefined), 25 µg/mL (≈ 78.3 µM).
In the case of `O=C(/C=C/c1cccc(Oc2ccccc2)c1)c1ccc(-n2cccc2)cc1` it was 25 µg/mL (≈ 68.4 µM); in that of `Cc1ccc(C)n1-c1ccccc1NC(=S)Nc1ccc(Cl)cc1`, 50 µg/mL (≈ 140 µM); in that of `CC(=O)N1N=C(c2ccc(-n3cccc3)cc2)CC1c1ccccc1Cl` (centres undefined), 25 µg/mL (≈ 68.7 µM).
Molecule `COc1ccc(-c2cc(-c3ccc(-n4cccc4)cc3)on2)cc1OC` yielded an MIC of 12.5 µg/mL (≈ 36.1 µM).
The result for `c1ccc(-c2cc(-c3ccc(-n4cccc4)cc3)on2)cc1` reads 100 µg/mL (≈ 349 µM); that for `Cc1ccc(-c2cc(-c3ccc(-n4cccc4)cc3)on2)cc1`, 12.5 µg/mL (≈ 41.6 µM).
`COc1ccc(C2CC(c3ccc(-n4cccc4)cc3)=NN2C(C)=O)c(OC)c1` (centres undefined) gave an MIC of 6.25 µg/mL (≈ 16 µM).
In the case of `Cc1ccc(C)n1-c1ccccc1NC(=S)Nc1ccc([N+](=O)[O-])cc1` it was 50 µg/mL (≈ 136 µM); in that of `O=C(/C=C/c1c(Cl)cccc1Cl)c1ccc(-n2cccc2)cc1`, 25 µg/mL (≈ 73.1 µM); in that of `O=C(/C=C/c1cccc(Br)c1)c1ccc(-n2cccc2)cc1`, 100 µg/mL (≈ 284 µM).
As to `CC(=O)N1N=C(c2ccc(-n3cccc3)cc2)CC1c1cccc(Cl)c1Cl` (centres undefined), the lowest concentration to inhibit growth (MIC) was 25 µg/mL (≈ 62.8 µM).
As for `O=C(/C=C/c1ccccc1Br)c1ccc(-n2cccc2)cc1`, the MIC stood at 50 µg/mL (≈ 142 µM).
In turn, `CC(=O)N1N=C(c2ccc(-n3cccc3)cc2)CC1c1ccc(F)cc1` (centres undefined) had an MIC of 12.5 µg/mL (≈ 36 µM).
The result for `O=C(/C=C/c1ccco1)c1ccc(-n2cccc2)cc1` reads 50 µg/mL (≈ 190 µM); that for `COc1cccc(/C=C/C(=O)c2ccc(-n3cccc3)cc2)c1`, 25 µg/mL (≈ 82.4 µM); that for `Cc1ccc(C)n1-c1ccccc1NC(=S)Nc1cccc(Cl)c1`, 50 µg/mL (≈ 140 µM).
`O=C(/C=C/c1ccc(F)cc1)c1ccc(-n2cccc2)cc1`: the MIC stood at 12.5 µg/mL (≈ 42.9 µM).
`CC(=O)N1N=C(c2ccc(-n3cccc3)cc2)CC1c1cccc(Br)c1` (centres undefined): 50 µg/mL (≈ 122 µM) was the least that counted as inhibitory (MIC).
The result for `CC(=O)N1N=C(c2ccc(-n3cccc3)cc2)CC1c1ccc(C)cc1` (centres undefined) reads 6.25 µg/mL (≈ 18.2 µM); that for `Cc1ccc(C)n1-c1ccccc1NC(=S)Nc1cccc(Br)c1`, 50 µg/mL (≈ 125 µM).
As for `c1ccc(Oc2cccc(-c3cc(-c4ccc(-n5cccc5)cc4)on3)c2)cc1`, inhibition of growth (MIC) required 12.5 µg/mL (≈ 33 µM).
`COc1ccc(/C=C/C(=O)c2ccc(-n3cccc3)cc2)cc1OC` displayed an MIC of 25 µg/mL (≈ 75 µM).
Molecule `CC(=O)N1N=C(c2ccc(-n3cccc3)cc2)CC1c1cccc(Oc2ccccc2)c1` (centres undefined) showed an MIC of 12.5 µg/mL (≈ 29.7 µM).
The result for `COc1ccccc1NC(=S)N1N=C(c2ccc(O)c(C)c2)CC1c1c(Cl)cccc1Cl` (centres undefined) reads 1.66 µg/mL (≈ 3.41 µM); that for `O=C(/C=C/c1ccc(Cl)cc1)c1ccc(-n2cccc2)cc1`, 50 µg/mL (≈ 162 µM).
In the case of `CC[C@@H](CO)NCCN[C@@H](CC)CO` [ETHAMBUTOL] it was 0.5 µg/mL (≈ 2.45 µM).
The result for `CO[C@H]1/C=C/O[C@@]2(C)Oc3c(C)c(O)c4c(O)c(c(/C=N/N5CCN(C)CC5)c(O)c4c3C2=O)NC(=O)/C(C)=C\C=C\[C@H](C)[C@H](O)[C@@H](C)[C@@H](O)[C@@H](C)[C@H](OC(C)=O)[C@@H]1C` [RIFAMPIN] reads 0.4 µg/mL (≈ 0.486 µM).
